High-throughput results from PubChem BioAssay.
aSyn 5UTR inh: MLPCN primary screen, SNCA 5' untranslated region | AID 1813, 2009 | 300,000 tested, 0.82% active | inhibition, % (tested at 7.5 µM) | alpha-synuclein 5'UTR reporter, inhibitor activity; in the data active = inhibition above about 60%; inconclusive = no clear call, values can overlap the other calls;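 also: H4 neuroglioblastoma cells stably carrying SNCA 5'UTR luciferase fusion; 0% = DMSO wells and 100% = positive control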
CSC inhib: cancer stem cell viability inhibitors, primary screen, luminescence. cancer stem cell-like cells viability. 300,000 tested, 1.1% active. AID 2717, 2010. inhibition, % at 7.5 µM; in the data active = inhibition above about 75%; inconclusive = no clear call, values can overlap the other calls; tested in HMLE shEcad cells
T cruzi repl: inhibitors of intracellular T. cruzi growth, primary screen, luminescence, NIH3T3 host cells; T. cruzi beta-gal in NIH3T3, 90 h; inhibition, % (test concentration not listed); 300,000 tested, 1.4% active; AID 1885, 2009;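 active = mean inhibition across valid replicates above about 55%, limit read from the data; inconclusive = mean below that limit but half or more replicates reach it; inactive = mean below it, under half of replicates reach it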;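 also: signal also drops with host cell toxicity which is not excluded here; 0% = plate median of DMSO wells and 100% = zero luminescence signal; higher percent means less beta-gal luminescence so fewer parasites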
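System: mouse NIH/3T3 fibroblasts infected with β-gal-expressing T. cruzi Tulahuen C4 / Input: NIH/3T3 cells, 5,000 per well / Buffer or medium: Low-serum DMEM with 2% FBS / Probe or stimulus: 5000 reporter trypomastigotes per well / Schedule: ≥90 h infection period, 3 h prior cell attachment / Measured by: GalScreen luminescence, 60 min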
SKKanGAS inh: S. pyogenes SKKanGAS growth inhibitors in kanamycin, primary screen, streptokinase expression inhibitor project, SKKanGAS strain, BacTiter-Glo luminescence | 6 h | inhibition, % at 7.5 µM | 300,000 tested, 1.3% active | AID 1662, 2009;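 active = mean replicate score, as percent of positive control median, at least 50; inconclusive = mean below 50 but one replicate at or above 50; inactive = mean and every replicate below 50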;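 also: strain carries kanamycin resistance gene driven by streptokinase promoter and grows in 40 µg/ml kanamycin; loss of luminescence reflects streptokinase promoter inhibition or plain growth inhibition; 0% = median of DMSO wells and 100% = positive control at its reference dose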
Mdm2-MdmX inh: inhibitors of human Mdm2-MdmX association, primary screen, cell-based, luminescence, split luciferase, SaOS-2, uHTS; Protein Mdm4 (Homo sapiens) + E3 ubiquitin-protein ligase Mdm2 (Homo sapiens), …; SaOS-2 split-luciferase Mdm2/MdmX complementation; inhibition, % at 8 µM; 330,000 tested, 3% active; AID 485346, 2010;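 active = inhibition of at least 50% at 8 µM in the primary screen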
Target sequence (O15151 whole entry, looked up): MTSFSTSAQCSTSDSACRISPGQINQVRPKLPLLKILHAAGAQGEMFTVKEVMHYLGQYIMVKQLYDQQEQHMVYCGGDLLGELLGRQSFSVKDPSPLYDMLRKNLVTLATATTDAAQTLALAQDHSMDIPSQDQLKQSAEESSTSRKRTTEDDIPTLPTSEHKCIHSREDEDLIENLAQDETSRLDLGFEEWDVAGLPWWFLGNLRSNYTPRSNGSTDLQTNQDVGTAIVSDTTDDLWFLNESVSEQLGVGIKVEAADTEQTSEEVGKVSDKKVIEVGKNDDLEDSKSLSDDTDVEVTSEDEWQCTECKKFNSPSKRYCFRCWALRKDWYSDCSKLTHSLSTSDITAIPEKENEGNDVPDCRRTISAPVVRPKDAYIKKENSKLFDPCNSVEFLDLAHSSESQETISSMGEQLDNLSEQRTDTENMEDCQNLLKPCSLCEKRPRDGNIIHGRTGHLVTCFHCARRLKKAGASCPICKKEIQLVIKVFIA
Target sequence (Q00987 whole entry, looked up): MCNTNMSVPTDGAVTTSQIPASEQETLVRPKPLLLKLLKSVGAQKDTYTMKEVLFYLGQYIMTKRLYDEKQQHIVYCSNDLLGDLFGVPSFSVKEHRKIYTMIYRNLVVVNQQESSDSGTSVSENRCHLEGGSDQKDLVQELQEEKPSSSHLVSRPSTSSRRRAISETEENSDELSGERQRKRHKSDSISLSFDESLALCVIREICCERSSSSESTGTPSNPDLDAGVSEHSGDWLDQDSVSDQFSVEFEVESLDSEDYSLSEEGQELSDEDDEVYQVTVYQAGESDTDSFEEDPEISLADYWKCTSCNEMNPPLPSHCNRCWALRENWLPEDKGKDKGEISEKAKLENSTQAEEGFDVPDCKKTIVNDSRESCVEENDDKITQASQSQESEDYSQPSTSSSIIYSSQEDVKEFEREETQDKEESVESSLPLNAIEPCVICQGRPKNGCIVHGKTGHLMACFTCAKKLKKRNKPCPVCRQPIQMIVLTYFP
Mdm2-MdmX conf: Mdm2-MdmX complex disruptors, retested hits, confirmation, luminescence, single concentration. AID 489028, 2010. inhibition, % at 8 µM. Mdm2-MdmX binding, luminescent assay. shares compounds with Mdm2-MdmX inh. 10,000 tested, 55% active; in the data active = inhibition above about 40%
FLuc counter: full-length luciferase signal inhibition, confirmation, counter-screen for Mdm2/MdmX interaction inhibitor project, cell-based, single concentration, SaOS-2; 6,200 tested, 77% active; inhibition, % at 8 µM; shares compounds with Mdm2-MdmX inh; SaOS-2 full-length luciferase counterscreen, luminescence;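 active = mean inhibition at 8 µM reaching about 37%, which flags the compound as non-specific, limit read from the data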;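 also: p53-null SaOS-2 cells with luciferase driven by a doxycycline-inducible promoter; compound on cells about two nights before reading with doxycycline added after day one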
* = called active by the depositor; ? = inconclusive; . = no result shown. Only some compounds are listed: those with a hit (about 5.4% of all), similar ones and a draw of the others.

SMILES | aSyn 5UTR inh | CSC inhib | T cruzi repl | SKKanGAS inh | Mdm2-MdmX inh | Mdm2-MdmX conf | FLuc counter
COC(=O)c1c(C)n(-c2ccc(C)cc2)c2ccc(O)cc12 | 0 | . | 4 | . | 53* | 46* | 55*
CC1=CC(C)(C)n2c(O)c(N=NC(N)=S)c3cc(C)cc1c32 | 5 | -2 | 26 | -9 | 17 | . | .
O=C(C1=C[C@@H](c2ccccc2)C[C@@H](OCCCCO)O1)N1CCOCC1 | 12 | 7 | -1 | 0 | -16 | . | .
O=C(Nc1cccnc1)c1ccc(Cl)c(S(=O)(=O)N2CCCC2)c1 | -35 | -14 | 0 | -5 | -5 | . | .
CN(C)S(=O)(=O)c1ccc(-c2csc(N/N=C/c3ccc(O)cc3)n2)cc1 | 24 | 130* | 21 | 65* | 100* | 83* | 38*
COc1ccc(NC(=O)CSCc2cc(=O)n3cc(C)sc3n2)cc1 | 18 | -12 | 6 | -6 | 14 | . | .
Cc1cc(C)c[n+](C2=C([O-])c3ccccc3C(=O)/C2=N\S(=O)(=O)c2cccs2)c1 | 24 | 24 | -18 | ? | 13 | . | .
COC(=O)[C@@]1(C)[C@H]2C(=O)N(Cc3ccccc3)C(=O)[C@H]2[C@H]2CN=C(SCc3ccc(C#N)cc3)N21 | . | . | . | . | 71* | 70* | 51*
CCOC(=O)c1nncc(-c2ccccc2)n1 | . | -9 | . | . | 8 | . | .
CC1(C)Cc2c(sc3ncnc(NNC(=S)NCc4ccccc4)c23)CO1 | 87* | 44 | -52 | -8 | 54* | 63* | 84*
COc1ccccc1Nc1ccc(NC(=O)c2cccc([N+](=O)[O-])c2C)cc1 | -47 | ? | 35 | 9 | 22 | . | .
O=C(COc1ccc(-c2ccccc2)cc1)NNC(=O)Nc1ccc(F)cc1F | -7 | -15 | -14 | -5 | -5 | . | .
CCOC(=O)c1c(NC(=S)N2CCOCC2)sc2c1CCN(C(=O)OCC)C2 | -53 | 54 | 43 | 5 | 51* | 0 | .
CCN1C(=O)/C(=C/C=C2/Sc3ccccc3N2CCO)SC1=S | 18 | -1 | 0 | 10 | 70* | 19 | .
CN(C)C(=O)c1ccc(NC(=O)c2cccc(S(=O)(=O)N3CCCc4ccccc43)c2)cc1 | 4 | . | 24 | 5 | 26 | . | .
NS(=O)(=O)c1ccc(CCNC(=O)COC(=O)Cc2c(F)cccc2Cl)cc1 | 14 | -4 | -3 | 27 | 5 | . | .
Cc1cc(NC(=O)CSc2nc3c(sc4ccccc43)c(=O)n2CCc2ccccc2)n[nH]1 | -5 | -2 | -20 | -1 | 62* | -6 | .
CCOc1ccccc1N1CCN(C(=O)c2cc(-c3cccnc3)nc3c(Cl)cccc23)CC1 | 16 | 1 | 28 | 33 | 88* | 83* | 52*
COc1cc(OC)c2c(-c3ccccc3)cc(=O)oc2c1C(CCN1CCCCC1)c1ccc(N(C)C)cc1 (configuration not stated) | -5 | -1 | 41 | 12 | 79* | 16 | .
COc1cc(C2=NOC(C(=O)NCc3ccco3)C2)cc(OC)c1OC (configuration not stated) | 12 | 65 | -31 | -1 | 64* | 57* | 73*
Cc1ccccc1-c1nc(-c2ccc(NC(=O)c3ccc4c(c3)OCO4)cc2)no1 | -71 | 5 | 6 | 4 | 38 | . | .
CCCc1nnc(NC(=O)c2nc(S(=O)(=O)Cc3cccc(C)c3)ncc2Cl)s1 | -30 | 108* | 0 | 3 | 90* | 40 | 12
O=C(NC(=S)N1CCN(c2ccccc2)CC1)c1ccccc1 | 17 | -6 | -19 | -1 | 3 | . | .
O=C(N/N=C/c1ccc(F)cc1)c1c(O)c2ccccc2[nH]c1=O | 43 | 4 | 2 | 94* | 88* | 4 | .
Cc1ccc(N=N/C(=C\O)C(=O)c2ccncc2)cc1 | 11 | 20 | -2 | 1 | 26 | . | .
SMILES | aSyn 5UTR inh | CSC inhib | T cruzi repl | SKKanGAS inh | Mdm2-MdmX inh | Mdm2-MdmX conf | FLuc counter
O=C(CCC(=O)N1CCOc2ccc(Cl)cc21)NCCCN1CCN(c2ccccc2F)CC1 | 23 | 14 | -5 | 0 | 48 | . | .
CN(C)S(=O)(=O)c1ccc(-c2csc(N/N=C/c3ccco3)n2)cc1 | -54 | 20 | 6 | -2 | 72* | 36 | .
CN(C)c1ccc(C(=O)OCC(=O)Nc2ccc(S(N)(=O)=O)cc2)cc1 | 1 | -10 | -3 | -3 | 53* | -12 | .
Cc1cc(C)c(Cn2c(=O)n(CCCC(=O)NCc3ccco3)c(=O)c3sccc32)c(C)c1 | 34 | 20 | -22 | -2 | 51* | 40* | 80*
Cc1ccccc1NS(=O)(=O)c1cc(C(=O)N2CCCC2)ccc1Cl | 14 | 1 | -1 | 4 | 7 | . | .
COc1ccccc1N(Cc1ccccc1)S(=O)(=O)c1cccc(C(=O)Nc2ccc(C)cn2)c1 | 26 | 2 | 62* | 11 | 55* | 37 | .
Fc1ccc(NC(=S)NNc2ncc(C(F)(F)F)cc2Cl)c(F)c1 | 27 | 25 | -6 | 10 | 77* | 49* | 67*
O=C(OCC(=O)N1CCN(C(=O)c2ccco2)CC1)c1cccc(F)c1 | . | . | . | . | 12 | . | .
COC(=O)c1ccc(NC(=O)c2ccc(NS(=O)(=O)c3cccc4cccnc34)cc2)cc1 | -10 | 8 | 3 | 16 | 27 | . | .
Cc1cc2[nH]c3c(c[n+](C)c4ccccc34)c2cc1C | 101* | 104* | 59* | 5 | 101* | 100* | 51*
COc1cc2[nH]c3c(N4CCN(c5ccc(Cl)cc5)CC4)ncnc3c2cc1OC | -9 | -8 | 39 | 26 | 53* | 31 | .
NC(=S)N/N=C/c1c(O)ccc2ccccc12 | 41 | . | -2 | 4 | 50* | 36 | 45*
CC1C(c2ccccc2)N(C)C(c2ccccc2)C(C)C1(O)C#Cc1ccccc1 (configuration not stated) | . | . | . | . | 71* | 25 | .
O=C(N/N=C/c1ccc(O)cc1)Nc1cccc2nsnc12 | -73 | 47 | 62* | -3 | 71* | 66* | 62*
CCC(CC)c1nnc(NC(=O)Oc2ccccc2)s1 | -29 | 8 | -6 | -9 | -3 | . | .
O=C1NCCN1c1ncc([N+](=O)[O-])s1 | . | -5 | . | . | 19 | . | .
CC(=O)c1c(C)[nH]c(C(=O)Nc2ccc(C)cn2)c1C | 85* | -7 | 1 | -4 | 53* | 48* | 74*
